Data set [1] deals with T1, Protein kinase C epsilon type (Homo sapiens) (UniProt Q02156).
T1 sequence (whole entry): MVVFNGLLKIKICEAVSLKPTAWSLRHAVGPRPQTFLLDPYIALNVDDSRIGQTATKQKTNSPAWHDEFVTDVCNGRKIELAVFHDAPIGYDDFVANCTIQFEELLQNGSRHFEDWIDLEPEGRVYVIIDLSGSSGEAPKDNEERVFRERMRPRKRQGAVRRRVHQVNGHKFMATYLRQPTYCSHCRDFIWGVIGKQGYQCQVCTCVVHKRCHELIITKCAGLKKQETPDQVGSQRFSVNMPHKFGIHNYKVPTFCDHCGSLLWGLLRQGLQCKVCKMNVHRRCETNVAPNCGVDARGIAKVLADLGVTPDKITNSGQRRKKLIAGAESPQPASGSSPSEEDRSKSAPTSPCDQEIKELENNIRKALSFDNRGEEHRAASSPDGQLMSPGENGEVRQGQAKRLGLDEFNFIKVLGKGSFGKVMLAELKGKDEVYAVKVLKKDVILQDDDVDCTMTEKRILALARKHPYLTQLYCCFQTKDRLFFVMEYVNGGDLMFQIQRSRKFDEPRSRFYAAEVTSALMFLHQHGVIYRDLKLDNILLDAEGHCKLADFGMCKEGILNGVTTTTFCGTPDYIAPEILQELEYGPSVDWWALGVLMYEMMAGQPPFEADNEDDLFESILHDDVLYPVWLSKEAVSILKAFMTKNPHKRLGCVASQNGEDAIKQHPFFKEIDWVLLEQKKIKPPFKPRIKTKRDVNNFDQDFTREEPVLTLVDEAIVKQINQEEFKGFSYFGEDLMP
Nature of the data set: Inhibition of phosphorylated form of PKCepsilon translocation to cell membrane in human PC3 cells at 25 to 50 uM by densitometric analysis. It is filed as cell-based. To be noted: PC-3. In outline: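 PC-3 cells starved 16 h, agent 30 min, then 50 nM TPA 5 min; lysed and split into cytosolic and membrane fractions; Western blot for PKCε, PKCε pSer729 or PKCδ, with IGFI-βR (membrane) and GAPDH (cytosol) loading controls; densitometry of four independent experiments, normalized to control, t test.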

In data set [2] the target is T2, NUAK family SNF1-like kinase 1 (Homo sapiens) (UniProt O60285).
T2 sequence (whole entry): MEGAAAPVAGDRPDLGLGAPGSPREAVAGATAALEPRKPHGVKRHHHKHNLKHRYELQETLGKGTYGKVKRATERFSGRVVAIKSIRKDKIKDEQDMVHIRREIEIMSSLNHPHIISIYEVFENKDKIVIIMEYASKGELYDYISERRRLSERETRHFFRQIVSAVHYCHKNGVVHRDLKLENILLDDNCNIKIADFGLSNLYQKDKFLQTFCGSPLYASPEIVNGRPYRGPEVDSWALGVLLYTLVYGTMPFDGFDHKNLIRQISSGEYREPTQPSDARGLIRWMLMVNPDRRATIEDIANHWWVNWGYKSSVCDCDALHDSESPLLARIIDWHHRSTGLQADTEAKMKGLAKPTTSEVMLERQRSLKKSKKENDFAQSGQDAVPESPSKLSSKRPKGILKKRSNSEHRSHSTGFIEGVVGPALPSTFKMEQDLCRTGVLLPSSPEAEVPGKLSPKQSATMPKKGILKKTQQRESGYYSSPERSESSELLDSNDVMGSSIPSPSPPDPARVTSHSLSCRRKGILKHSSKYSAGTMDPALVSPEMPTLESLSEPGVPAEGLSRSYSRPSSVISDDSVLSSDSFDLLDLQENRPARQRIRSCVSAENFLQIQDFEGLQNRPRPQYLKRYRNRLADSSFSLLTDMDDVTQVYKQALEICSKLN
Nature of the data set: Inhibition of NUAK1 (unknown origin) at 25 uM; values are per cent of control.

Data set [3] concerns the target Protein kinase C beta type (Homo sapiens) (UniProt P05771). Nature of the data set: Inhibition of PKCbeta1 (unknown origin) at 50 uM.
Data set [4] deals with HeLa. Nature of the data set: Antiproliferative activity against human HeLa cells expressing luciferase gene up to 50 uM. It is filed as cell-based. The method, boiled down: (§1)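 HeLa-HLR and PC-3 cells seeded ~10 000/well; agent added after 4 h at various concentrations for 72 h; growth read by SRB assay; mean ±SD of three independent experiments, triplicate samples each.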

Data set [5] concerns the target T1, Protein kinase C epsilon type (Homo sapiens). Nature of the data set: Inhibition of recombinant PKCepsilon (unknown origin)-MBP-tagged RACK2 interaction at 10 uM after 1 hr by ELISA-based assay relative to untreated control. To be noted: values are per cent of control. In outline: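 ELISA: plates coated with 100 ng recombinant PKCε in 20 mM Tris-HCl/100 mM NaCl pH 7.5 overnight at 4 °C, blocked with 3% BSA; PKCε activated 10 min at 30 °C with 60 μg/mL phosphatidylserine and 100 nM TPA; RACK2-MBP preincubated with agent 30 min, then 500 ng added for 1 h binding; anti-RACK2/HRP detection, ABTS at 420 nm; four experiments, quadruplicates, normalized to control; IC50 via CalcuSyn.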

For data set [6], the system named is HeLa. Nature of the data set: Antiinvasive activity against human HeLa cells expressing doxycycline-inducible PKCepsilon at 25 uM after 24 hrs. It is filed as functional, cell-based. The method, boiled down: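 Invasion of HeLa cells carrying doxycycline-inducible constitutively active PKCε, PKCε expression induced with doxycycline, through reconstituted basement membrane matrix using a commercial invasion kit per manufacturer; mean of three experiments, normalized to control (100%), t test.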

Data set [7] is filed under the species Gallus gallus. Nature of the data set: Antiangiogenic activity in chicken egg assessed as inhibition of VEGF-induced angiogenesis at 10 ng after 5 days by microscopic analysis. The data set is classed as functional. The method, boiled down: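 Hen eggs incubated 3 days at 37 °C, opened, incubated 7 more days; VEGF and test agent added on day 10; after 5 further days, vessel formation inspected by microscope.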

For data set [8], the system named is PC-3. Nature of the data set: Antiproliferative activity against human PC3 cells expressing luciferase gene up to 50 uM. The data set is classed as cell-based. In outline: as §1

Calls of active or inactive are those of the source. The rule behind the calls is not given here.

Chain of Protein kinase C beta type (Homo sapiens) (P05771 2-671 limits assumed): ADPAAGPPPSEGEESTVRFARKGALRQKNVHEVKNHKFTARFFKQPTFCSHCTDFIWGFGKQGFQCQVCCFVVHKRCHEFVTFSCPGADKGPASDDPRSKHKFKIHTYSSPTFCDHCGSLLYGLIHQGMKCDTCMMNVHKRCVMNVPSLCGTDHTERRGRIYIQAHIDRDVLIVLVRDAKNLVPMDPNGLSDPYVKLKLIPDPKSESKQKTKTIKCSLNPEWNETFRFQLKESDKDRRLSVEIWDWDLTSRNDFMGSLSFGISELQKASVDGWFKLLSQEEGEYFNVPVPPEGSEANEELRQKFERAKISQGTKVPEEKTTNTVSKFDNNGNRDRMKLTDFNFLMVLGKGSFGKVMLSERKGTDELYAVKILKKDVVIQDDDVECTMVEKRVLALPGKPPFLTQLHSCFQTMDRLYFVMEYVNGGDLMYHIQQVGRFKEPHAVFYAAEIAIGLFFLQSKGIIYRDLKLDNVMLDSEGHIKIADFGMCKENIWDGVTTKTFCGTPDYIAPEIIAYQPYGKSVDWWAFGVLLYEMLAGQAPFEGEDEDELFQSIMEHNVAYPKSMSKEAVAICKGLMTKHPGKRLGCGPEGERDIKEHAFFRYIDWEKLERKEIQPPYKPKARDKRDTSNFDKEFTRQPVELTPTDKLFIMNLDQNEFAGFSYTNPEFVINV

For `CC(=O)c1cccc(NC(=O)c2sc3nc4cc5c(cc4cc3c2N)OCCO5)c1`, the inhibition result in data set [1], in data set [6] and in data set [7] was “Active” in each case. For the same molecule, the residual activity in data set [2] came out at 49%. This molecule gave an inhibition in data set [3] of 80%. Moreover, the Activity entry in data set [4] and in data set [8] was “Non-toxic” in each case. For the same molecule, the residual binding, % of control in data set [5] was determined as 23.6%.

Source of the values: ChEMBL document CHEMBL3259708, “Thienoquinolines as novel disruptors of the PKCε/RACK2 protein-protein interaction” (J Med Chem, 2014).
